Compounds with a hit are over-represented: about 3.8% of the library has one in this group of screens.
MrgX1 antagonist – antagonists of human MrgX1 receptor, primary screen, HEK293 cells, Fluo-4 calcium flux; B-score at 10 µM; Mas-related G-protein coupled receptor member X1 (Homo sapiens), Q96LB2; 310,000 tested, 1.3% active; BAM8-22 antagonism; stronger effect = lower value;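 active = calcium-response B-score plate-corrected more than 3 library SD below zero, starting fluorescence within 5 deviations, no agonist response on first addition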;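 note: peak minus trough fluorescence over baseline after final BAM8-22 challenge near maximal dose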
Target sequence (Q96LB2 whole entry, looked up): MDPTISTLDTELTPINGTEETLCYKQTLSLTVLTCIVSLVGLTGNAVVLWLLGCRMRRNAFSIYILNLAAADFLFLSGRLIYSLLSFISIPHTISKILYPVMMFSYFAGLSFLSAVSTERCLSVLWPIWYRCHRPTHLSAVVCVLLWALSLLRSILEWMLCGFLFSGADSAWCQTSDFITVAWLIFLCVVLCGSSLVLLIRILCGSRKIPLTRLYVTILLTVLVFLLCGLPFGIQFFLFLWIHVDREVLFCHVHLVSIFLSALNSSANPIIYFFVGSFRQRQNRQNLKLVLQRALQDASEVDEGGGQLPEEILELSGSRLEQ
RGS4 block – RGS4 inhibitors, primary screen, cell-based, HEK293 M3R inducible RGS4, calcium flux; 310,000 tested, 0.45% active; B-score at 10 µM; Regulator of G-protein signaling 4 (Homo sapiens), P49798; AID 463165, 2010; Fluo-4 calcium flux; stronger effect = higher value; triggered by carbachol at its EC20;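 active = B-score, a plate-corrected calcium signal, over three deviations above library mean, with baseline fluorescence within five deviations of library mean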;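 note: RGS4 expression induced by doxycycline in cells with stable M3 receptor; B-score is computed from the integrated fluorescence ratio over baseline after carbachol; higher B-score means a larger calcium signal and so more RGS4 inhibition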
Target sequence (P49798 whole entry, looked up): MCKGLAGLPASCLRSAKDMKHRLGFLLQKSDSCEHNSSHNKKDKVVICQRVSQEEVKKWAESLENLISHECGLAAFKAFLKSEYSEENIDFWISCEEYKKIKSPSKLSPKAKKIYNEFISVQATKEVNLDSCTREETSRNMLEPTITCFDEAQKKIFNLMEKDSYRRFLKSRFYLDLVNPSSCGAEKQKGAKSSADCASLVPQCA
MrgX1 agonist – agonists of human MrgX1 receptor, primary screen, HEK293 cells, Fluo-4 calcium flux; Mas-related G-protein coupled receptor member X1 (Homo sapiens), Q96LB2; Fluo-4 calcium fluorescence, agonist mode; stronger effect = higher value; B-score at 10 µM; 310,000 tested, 0.44% active;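 active = calcium response B-score plate-corrected fluorescence ratio at least 3 library SD, with starting fluorescence B-score inside 5 SD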
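Material – MrgX1-expressing HEK293 cells · Input – 15,000 cells seeded per well · Dosing – compound as first of three additions · Times – overnight seeding, then 1 h dark dye loading · Measured by – kinetic Fluo-4 NW fluorescence of intracellular calcium · Read-out – B-scored fluorescence response ratio · Benchmarks – positive and negative control wells on each plate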
Hep lipid drop – inhibitors of hepatocyte lipid droplet formation, primary screen, imaging, high-throughput imaging, BODIPY stain | 240,000 tested, 0.4% active | AML12 mouse hepatocytes, oleate lipid droplets | AID 1656, 2009 | inhibition, % at 6.5 µM;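 active = lipid droplet intensity inhibited by at least 50%, with more than 500 cells counted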
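Assay system: AML12 hepatocytes (mouse) / Also added: 100 µM oleic acid challenge / Times: overnight treatment with compound plus oleate / Detection: high-content imaging of BODIPY-stained droplets and DAPI nuclei / Evaluation: % inhibition of lipid droplet signal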
MrgX1 PAM – positive allosteric modulators of MrgX1, primary screen, HEK293 cells, Fluo-4 calcium flux | FDSS; stronger effect = higher value | B-score at 10 µM | 310,000 tested, 0.63% active | AID 588675, 2011;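 active = plate-corrected calcium response at least 3 library SD above typical, normal starting fluorescence, not activating the receptor alone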;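 note: compound read alongside a low EC10 to EC30 dose of BAM8-22 agonist; peak minus trough fluorescence over baseline measured at the second addition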
RGS4 pot – RGS4 potentiators or activators, primary screen, cell-based, HEK293 M3R inducible RGS4, calcium flux; AID 463111, 2010; B-score at 10 µM; carbachol calcium flux Fluo4; stronger effect = lower value; 310,000 tested, 0.92% active;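 active = B-score of the integrated calcium signal more than 4 SD below the library mean, with starting fluorescence not abnormally high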;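 note: negative B-score means reduced calcium response which marks RGS4 activation or potentiation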
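Material: M3R-expressing HEK293 line, RGS4 induced by doxycycline | Schedule: Overnight RGS4 induction, 30 min dye load 37 °C, 20 min compound RT | Measured by: Fluo4 fluorescence kinetic imaging of calcium | Read-out: Integrated calcium ratio converted to B score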
Lipid drop inh – hepatocyte lipid droplet accumulation inhibitors, confirmation, imaging, AML12 mouse hepatocytes, single concentration, high-content. shares compounds with Hep lipid drop. AID 463183, 2010. inhibition, % at 5.2 µM. BODIPY lipid droplet imaging; droplets induced with 100 µM oleic acid. 870 tested, 65% active;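 active = inhibition of lipid droplet metric at least 50%, with more than 300 cells in each of four replicates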
AML12 tox img – AML12 hepatocyte cytotoxicity, counter-screen for hepatic lipid droplet formation project, imaging, DAPI nuclear morphology imaging. shares compounds with Hep lipid drop. AML12 mouse hepatocytes; stronger effect = higher value; cells fed 100 µM oleate overnight. z-score at 5 µM. 870 tested, 3% active; in the data active = z-score above about 6.3;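 note: compound exposure lasted overnight at 37 °C before fixation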
AML12 tox ATP – AML12 hepatocyte cytotoxicity, confirmation, cytotoxicity control for hepatic lipid droplet formation project, cell-based, single concentration | shares compounds with Hep lipid drop | AML12 mouse hepatocyte viability, ATP luminescence; cells loaded with 100 µM oleic acid | cytotoxicity, % at 50 µM | 530 tested, under 10 active | AID 463219, 2010;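 active = cytotoxicity above 50% in each of four replicates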;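 note: compound exposure lasted overnight at 37 °C before the ATP read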
Large screens that a line does not name were inactive (follow-up assays come after a bar, where shown).

Cc1cc(C(=O)N[C@@H](c2ccccc2)[C@]2(C)C[C@H]2[C@@H](C)C(=O)Nc2ccc3ccccc3c2)no1	Hep lipid drop 96 | Lipid drop inh 101 | AML12 tox img inactive
CCOc1ccccc1NC(=O)CSCC(=O)Nc1ccccc1	Hep lipid drop 57 | Lipid drop inh 96 | AML12 tox img inactive | AML12 tox ATP inactive
CCOc1ccc(CCNC(=O)Cn2cccc2C(=O)c2ccccc2C)cc1OCC	Hep lipid drop 101 | Lipid drop inh 109 | AML12 tox img inactive | AML12 tox ATP inactive
O=C(CN(c1ccccn1)S(=O)(=O)c1ccccc1)Nc1ccccc1	none
CC(C)C(C)(C#N)NC(=O)CSc1nc2scc(-c3ccc(F)cc3)c2c(=O)n1Cc1ccccc1 (configuration not stated)	Hep lipid drop 105 | Lipid drop inh 113 | AML12 tox img inactive
COc1ccc(N(C(=O)CCl)C(C)(C(=O)Nc2c(C)cccc2C)c2ccccn2)cc1 (configuration not stated)	none
CC(C)Oc1ccccc1/C=N/Nc1ccccc1[N+](=O)[O-]	Hep lipid drop 95 | Lipid drop inh 115 | AML12 tox img inactive
COc1cc(C(=S)N2CCOCC2)cc(OC)c1OC(=O)c1ccccc1[N+](=O)[O-]	Hep lipid drop 56 | Lipid drop inh inactive | AML12 tox img inactive
Oc1cc(Br)ccc1C=Nc1ccc(N2CCCCC2)cc1	none
CCCc1nc2ccccc2c(C(=O)OC(C)C(=O)NCc2ccc3c(c2)OCO3)c1CC (configuration not stated)	Hep lipid drop 84 | Lipid drop inh 103 | AML12 tox img inactive | AML12 tox ATP inactive
O=C(Nc1ccccc1N1CCCCC1)C1CCN(S(=O)(=O)c2ccccc2C(F)(F)F)CC1	none (no result: Hep lipid drop)
c1cc[n+](CCC[n+]2ccccc2)cc1	Hep lipid drop 56 | Lipid drop inh inactive | AML12 tox img inactive
N/C(Cc1ccc(Cl)c(Cl)c1)=N\OC(=O)c1cccs1	none (no result: Hep lipid drop)
CCCn1c(=O)c(C(=O)Nc2ccccc2)c(O)c2ccccc21	none (no result: Hep lipid drop)
CN(C)Cc1ccc(O)c(CCc2ccccc2)n1	Hep lipid drop 52 | Lipid drop inh inactive | AML12 tox img inactive
COc1ccc(CCNC(=O)CN2C(=O)c3cccc4cccc(c34)C2=O)cc1OC	Hep lipid drop 56 | Lipid drop inh 92 | AML12 tox img inactive | AML12 tox ATP inactive
CCOc1ccc(CCNC(=O)CN2C(=O)NC3(CCCC3)C2=O)cc1OCC	Hep lipid drop 83 | Lipid drop inh 109 | AML12 tox img inactive | AML12 tox ATP inactive
O=C(c1cccc(F)c1)N1CCN(S(=O)(=O)Cc2ccccc2)CC1	none
CCc1cc(SC#N)cc(C)c1NC(=O)CCl	Hep lipid drop 68 | Lipid drop inh inactive | AML12 tox img inactive
CCc1ccc2c(CN(C)Cc3ccc(OC(F)F)c(OC)c3)cc(=O)oc2c1	none
Cc1ccccc1N/C(=N/S(=O)(=O)c1ccccc1)c1ccc(F)cc1	Hep lipid drop 54 | Lipid drop inh inactive | AML12 tox img inactive
COc1ccc(NC(=S)NC(=O)c2ccccc2Cl)cc1	Hep lipid drop 57 | Lipid drop inh inactive | AML12 tox img inactive
COc1ccc(CC(=O)Nn2c(-c3ccccc3)nc3ccccc3c2=O)cc1	Hep lipid drop 56 | Lipid drop inh 91 | AML12 tox img inactive
O=C1S/C(=C\c2ccc(N3CCOCC3)o2)C(=O)N1Cc1ccc(F)cc1	none (no result: RGS4 block, Hep lipid drop, RGS4 pot)
COc1ccc(C(=O)C2CCN(CC(=O)Nc3ccc(C)cc3)CC2)cc1	none
O=C(NCc1cccc2[nH]ccc12)C1CCC(=O)N(CCc2ccccc2)C1 (configuration not stated)	none
CSc1cccc(NC(=O)C2CCN(S(=O)(=O)c3ccc(F)cc3)CC2)c1	none
CCN(CC)S(=O)(=O)c1cc(NC(=O)C(C)OC(=O)c2[nH]c(C)c(C(C)=O)c2C)ccc1C (configuration not stated)	Hep lipid drop 128 | Lipid drop inh inactive | AML12 tox img inactive
Cc1noc(C)c1-c1nnc(-c2ccc(OC(F)(F)F)cc2)o1	none
Cc1onc(-c2ccccc2Cl)c1C(=O)N[C@@H](C)c1ccccc1	none (no result: Hep lipid drop)
CCC(C(=O)NCCc1ccccc1OC)n1nc(C)c2c(C)n(-c3ccccc3)nc2c1=O (configuration not stated)	Hep lipid drop 57 | Lipid drop inh 82 | AML12 tox img inactive | AML12 tox ATP inactive
O=C(CCc1nnc(C2CCCCC2)o1)N1CCN(C2CCCCC2)CC1	none
COc1ccccc1-c1cc(-c2ccccc2)nc(SCC(=O)O)c1C#N	none
CC1CCCCN1CCCNc1ccc(C(CC(N)=O)NC(=O)Cc2cccc3ccccc23)cc1[N+](=O)[O-] (configuration not stated)	none
C#CCOCCOCCOCCNc1nc(N2CCN(C(=O)CCCCCCCCCCNC(=O)[C@H](CCCCN)n3cc(CCO)nn3)CC2)nc(N2CCN(C(=O)CCCCCCCCCCNC(=O)[C@H](CCCCN)n3cc(CCO)nn3)CC2)n1	none (no result: RGS4 block, Hep lipid drop, RGS4 pot)
Cc1[nH]c2ccccc2c1/C=N/NS(=O)(=O)c1ccccc1	none
CC(=O)N1CCOc2ccc(S(=O)(=O)NCC3CCC(C(=O)Nc4ncccc4C)CC3)cc21 (configuration not stated)	none
CCOC(=O)C1CCCN(C(=O)c2sc3nc(-c4ccccc4)cn3c2C)C1 (configuration not stated)	none (no result: Hep lipid drop)
CCc1nnc(NC(=O)/C=C/c2cccs2)s1	none
Cc1ccc(NC(=O)CSc2nnc(C)c(=O)n2N)cc1Cl	Hep lipid drop 63 | Lipid drop inh 97 | AML12 tox img inactive | AML12 tox ATP inactive

Assay outcomes deposited in PubChem by several laboratories.
